Test [1] has as its system BT-474. In words: Cytotoxicity against human BT-474 cells assessed as cell death measured after 48 hrs. In kind it is functional. In short, it runs like this:
(§1)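 BT-474 cells in DMEM/F12 with 10% FBS plus penicillin/streptomycin, 37°C, 5% CO2. Seeded at 10,500 cells/well and left 24 h, then exposed to rising drug concentrations (stock 30 mM) for 48 h. Read-out: PrestoBlue (10% v/v), 40-45 min, fluorescence ex 560/em 590 nm. Values are blank-subtracted and expressed relative to vehicle-treated cells. Two independent experiments, five wells per concentration.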

Test [2] concerns MIA PaCa-2. The test is described as follows: Cytotoxicity against human MIA PaCa-2 cells assessed as cell death measured after 48 hrs. Type of test: functional. A digest of the protocol: (§2)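 MIAPaCa-2 in DMEM with 10% FBS, 2.5% horse serum and penicillin/streptomycin, seeded at 7500 cells/well. After 24 h, treated 48 h with increasing drug concentrations from a 30 mM stock. PrestoBlue 10% v/v, 40-45 min, fluorescence 560/590 nm, blank-subtracted, relative to vehicle-treated cells. Two independent experiments, five wells per concentration.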

Test [3] concerns JIMT-1. The test is described as follows: Cytotoxicity against human JIMT-1 cells assessed as cell death measured after 48 hrs. Type of test: functional. A digest of the protocol:
(§3)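 DU-145 (5000 cells/well) or JIMT-1 (8000 cells/well) in DMEM with 10% FBS and penicillin/streptomycin. Plated cells rested 24 h, then received increasing drug concentrations (30 mM stock) for 48 h. Viability by PrestoBlue 10% v/v for 40-45 min, fluorescence ex 560/em 590 nm, blank-subtracted, relative to vehicle. Two independent experiments, five wells per concentration.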

For test [4], the system named is DU-145. The test is described as follows: Cytotoxicity against human DU-145 cells assessed as cell death measured after 48 hrs. Type of test: functional. In short, it runs like this: as §3
Test [5] is described as follows: Potency index, ratio of monobasic GAEL IC50 to test compound IC50 for cytotoxicity against human DU-145 cells assessed as cell death measured after 48 hrs. In kind it is functional.
A short description of test [6]: Potency index, ratio of monobasic GAEL IC50 to test compound IC50 for cytotoxicity against human MIAPaCa-2 cells assessed as cell death measured after 48 hrs. In kind it is functional, MIA PaCa-2.
Test [7] is described as follows: Potency index, ratio of monobasic GAEL IC50 to test compound IC50 for cytotoxicity against human JIMT-1 cells assessed as cell death measured after 48 hrs. In kind it is functional.
Test [8] concerns BT-474. In words: Cytotoxicity against human BT-474 cells assessed as cell death at 6 to 10 uM measured after 48 hrs. Type of test: functional, cell-based. The note with it: dose 6-10 µM. In short, it runs like this:
as §1

The nature of test [9]: Cytotoxicity against human COV362 cells assessed as cell death at 8 uM measured after 48 hrs by using PrestoBlue cell viability assay. In kind it is functional. A digest of the protocol: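 COV362 cells in DMEM with 10% FBS and penicillin/streptomycin at 37 °C and 5% CO₂, seeded at 7500 per well. After 24 h, exposed 48 h to increasing drug concentrations diluted from a 30 mM stock. PrestoBlue (10% v/v) added for 40-45 min, fluorescence read at ex 560/em 590 nm. Cell-free blanks subtracted, viability relative to vehicle. Two independent experiments, five wells per concentration.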

The test system of test [10] is DU-145. The test is described as follows: Cytotoxicity against human DU-145 cells assessed as cell death at 4 to 8 uM measured after 48 hrs in presence of MX1013 pan-caspase inhibitor. The note with it: dose 4-8 µM.
The test system of test [11] is HepG2. The test is described as follows: Cytotoxicity against human HepG2 cells assessed as elimination of cells at 6 uM measured after 48 hrs by using PrestoBlue cell viability assay. In kind it is functional. In short, it runs like this:
(§4)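 DMEM with 10% FBS plus penicillin/streptomycin, 37°C, 5% CO2. Seeding per well: BxPC3 7500, COV362 7500, HEYC2 8000, HepG2 8000, MDA-MB-231 8000. After 24 h, drug added at increasing concentrations (30 mM stock) for 48 h. PrestoBlue 10% v/v for 40-45 min; fluorescence 560/590 nm, blank-subtracted, relative to vehicle. Two experiments, five wells each; CC50 by nonlinear regression.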

Test [12] in a line: Cytotoxicity against human COV362 cells assessed as cell viability measured after 48 hrs by using PrestoBlue cell viability assay. In kind it is functional. A digest of the protocol:
as §4

Test [13] deals with DU-145. The test is described as follows: Cytotoxicity against human DU-145 cells assessed as cell death at 6 to 10 uM measured after 48 hrs. Type of test: functional, cell-based. The note with it: dose 6-10 µM. A digest of the protocol:
as §3

For test [14], the system named is JIMT-1. In words: Cytotoxicity against human JIMT-1 cells assessed as cell death at 6 to 10 uM measured after 48 hrs. The following applies: dose 6-10 µM. Type of test: functional, cell-based. A digest of the protocol: as §3
Test [15] deals with BXPC-3. The test is described as follows: Cytotoxicity against human BXPC-3 cells assessed as cell viability measured after 48 hrs by using PrestoBlue cell viability assay. Type of test: functional. A digest of the protocol:
as §4

Test [16] deals with MDA-MB-231. The test is described as follows: Cytotoxicity against human MDA-MB-231 cells assessed as cell viability measured after 48 hrs by using PrestoBlue cell viability assay. Type of test: functional. In short, it runs like this:
as §4

The subject of test [17] is OVCAR-3. The test is described as follows: Cytotoxicity against human OVCAR-3 cells assessed as elimination of cells at 6 uM measured after 48 hrs by using PrestoBlue cell viability assay. In kind it is functional. A digest of the protocol: (§5)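 OVCAR-3 in RPMI with 10% FBS, 0.01 mg/mL insulin and penicillin/streptomycin, seeded at 7500 cells/well. After 24 h, exposed 48 h to increasing drug concentrations (30 mM stock). PrestoBlue 10% v/v, 40-45 min, fluorescence ex 560/em 590 nm, blank-subtracted, relative to vehicle. Two experiments, five wells per concentration.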

Test [18] has as its system MIA PaCa-2. In words: Cytotoxicity against human MIAPaCa-2 cells assessed as cell death at 6 to 10 uM measured after 48 hrs. In kind it is functional, cell-based. The following applies: dose 6-10 µM. A digest of the protocol:
as §2

A short description of test [19]: Cytotoxicity against human HEY C2 cells assessed as cell viability measured after 48 hrs by using PrestoBlue cell viability assay. Type of test: functional. A digest of the protocol:
as §4

Test [20] has as its system OVCAR-3. The test is described as follows: Cytotoxicity against human OVCAR-3 cells assessed as cell viability measured after 48 hrs by using PrestoBlue cell viability assay. Type of test: functional. In short, it runs like this: as §5
In test [21] the test system is HepG2. The test is described as follows: Cytotoxicity against human HepG2 cells assessed as cell viability measured after 48 hrs by using PrestoBlue cell viability assay. Type of test: functional. In short, it runs like this:
as §4

For test [22], the system named is DU-145. The test is described as follows: Cytotoxicity against human DU-145 cells assessed as cell death up to 10 uM measured after 48 hrs. In kind it is functional, cell-based. A digest of the protocol: as §3
For test [23], the system named is BT-474. The test is described as follows: Cytotoxicity against human BT-474 cells assessed as cell death up to 10 uM measured after 48 hrs. In kind it is functional, cell-based. A digest of the protocol:
as §1

Test [24] concerns JIMT-1. In words: Cytotoxicity against human JIMT-1 cells assessed as cell death up to 10 uM measured after 48 hrs. In kind it is functional, cell-based. A digest of the protocol: as §3
Test [25] deals with MIA PaCa-2. The test is described as follows: Cytotoxicity against human MIAPaCa-2 cells assessed as cell death up to 10 uM measured after 48 hrs. Type of test: functional, cell-based. A digest of the protocol:
as §2

The source made the active and inactive calls. The rule behind the calls is not given here.

As for `CCCCCCCCCCCCCCCCOC[C@H](CO[C@H]1O[C@H](CO)[C@H](O)[C@H](O)[C@H]1N)OC`, the CC50 is above 20 µM in test [1], 10 µM in test [2], 9.9 µM in test [3] and 10.9 µM in [4].

For the molecule `CCCCCCCCCCCCCCCCOC[C@H](CN)O[C@H]1O[C@H](CO)[C@H](N)[C@H](O)[C@H]1N`, the CC50 in test [1] worked out at 7.4 µM; in test [2] it was 8.1 µM; in test [3], 6.3 µM; in [4] it was 8.2 µM.

On to `CCCCCCCCCCCCCCCCOC[C@H](CO[C@@H]1O[C@H](CN)[C@H](O)[C@H](O)[C@H]1N)OC`, for which the CC50 in test [1] was 6.4 µM; in test [2], 7.5 µM; in test [3], 5.7 µM; in test [4] it was 6.6 µM. Further, the “Ratio IC50” value in [5], in test [6] and in test [7] was 1.5 throughout.

As for `CCCCCCCCCCCCCCCCOC[C@H](CO[C@H]1O[C@H](CN)[C@H](O)[C@H](O)[C@H]1N)OC`, the 50% cytotoxic concentration (CC50) is 6.9 µM in test [1], 6.6 µM in test [2], 4.9 µM in [3] and 5.5 µM in test [4]. The “Ratio IC50” value in test [5], in [6] and in [7] was 1.5 in each case.

For the molecule `CCCCCCCCCCCCCCCCOC[C@H](CO[C@H]1O[C@H](CO)[C@H](N)[C@H](O)[C@H]1N)OC`, the CC50 in test [1] was above 10 µM; in test [2], 6.5 µM; in [3], 5 µM; in [4] it was 6.3 µM.

Take `CCCCCCCCCCCCCCCCOC[C@H](CN)O[C@@H]1O[C@H](CO)[C@H](N)[C@H](O)[C@H]1N`: the CC50 is above 10 µM in test [1], 7.4 µM in test [2], 8.9 µM in test [3] and above 10 µM in test [4].

For the molecule `CCCCCCCCCCCCCCCCOC[C@H](CO[C@H]1O[C@H](CN)[C@H](N)[C@H](O)[C@H]1N)OC`, the 50% cytotoxic concentration (CC50) amounted to 8 µM in test [1], 5.3 µM in test [2], 5.4 µM in test [3] and 6.7 µM in test [4].

As for `CCCCCCCCCCCCCCCCOC[C@H](CO[C@@H]1O[C@H](CN)[C@H](N)[C@H](O)[C@H]1N)OC`, the 50% cytotoxic concentration (CC50) in test [1] stood at 5.6 µM; in [12], 3.1 µM; in [2], 4.5 µM; in test [15], 2.6 µM; in test [16], 6.5 µM; in [3], 3.8 µM. Also, the half-maximal cytotoxic concentration (CC50) stood at 3.3 µM in test [4], 5.5 µM in test [19], 2.6 µM in test [20] and 3.6 µM in test [21]. Besides, the outcome in test [8], in [10], in test [13], in test [14] and in test [18] was Active. The Activity in test [9], in test [11] and in test [17] was 100% throughout. Also, the “Ratio IC50” value in test [5], in test [6] and in test [7] was 2 throughout.

Turning to `COc1cccc2c1C(=O)c1c(O)c3c(c(O)c1C2=O)C[C@@](O)(C(=O)CO)C[C@@H]3O[C@H]1C[C@H](N)[C@H](O)[C@H](C)O1`, the outcome in [22], in test [23], in [24] and in test [25] was inactive.

With `CCCCCCCCCCCCCCCCOC[C@H](CO[C@@H]1O[C@H](CO)[C@H](N)[C@H](O)[C@H]1N)OC`, the 50% cytotoxic concentration (CC50) in [1] was above 10 µM; in test [2] it was 7.8 µM; in test [3], 5.8 µM; in test [4] it was 6.6 µM.

These data come from ChEMBL document CHEMBL6134777, “Modulating polybasic character of galactose-based glycosylated antitumor ether lipids for enhanced cytotoxic response” (2025).
